From PubChem BioAssay
Compounds with a hit are over-represented: about 2.5% of the library has one in this group of screens.
Rin1-Abl PPI inh = human Rin1-Abl interaction inhibition. P00519+Q13671. TR-FRET Rin1/Abl binding, biochemical. inhibition, % at 7.35 µM. actives 0.4% (n = 360,000). AID 588664; in the data active = inhibition above about 5%, passing the limit was not always enough
Target sequence (P00519 whole entry, looked up): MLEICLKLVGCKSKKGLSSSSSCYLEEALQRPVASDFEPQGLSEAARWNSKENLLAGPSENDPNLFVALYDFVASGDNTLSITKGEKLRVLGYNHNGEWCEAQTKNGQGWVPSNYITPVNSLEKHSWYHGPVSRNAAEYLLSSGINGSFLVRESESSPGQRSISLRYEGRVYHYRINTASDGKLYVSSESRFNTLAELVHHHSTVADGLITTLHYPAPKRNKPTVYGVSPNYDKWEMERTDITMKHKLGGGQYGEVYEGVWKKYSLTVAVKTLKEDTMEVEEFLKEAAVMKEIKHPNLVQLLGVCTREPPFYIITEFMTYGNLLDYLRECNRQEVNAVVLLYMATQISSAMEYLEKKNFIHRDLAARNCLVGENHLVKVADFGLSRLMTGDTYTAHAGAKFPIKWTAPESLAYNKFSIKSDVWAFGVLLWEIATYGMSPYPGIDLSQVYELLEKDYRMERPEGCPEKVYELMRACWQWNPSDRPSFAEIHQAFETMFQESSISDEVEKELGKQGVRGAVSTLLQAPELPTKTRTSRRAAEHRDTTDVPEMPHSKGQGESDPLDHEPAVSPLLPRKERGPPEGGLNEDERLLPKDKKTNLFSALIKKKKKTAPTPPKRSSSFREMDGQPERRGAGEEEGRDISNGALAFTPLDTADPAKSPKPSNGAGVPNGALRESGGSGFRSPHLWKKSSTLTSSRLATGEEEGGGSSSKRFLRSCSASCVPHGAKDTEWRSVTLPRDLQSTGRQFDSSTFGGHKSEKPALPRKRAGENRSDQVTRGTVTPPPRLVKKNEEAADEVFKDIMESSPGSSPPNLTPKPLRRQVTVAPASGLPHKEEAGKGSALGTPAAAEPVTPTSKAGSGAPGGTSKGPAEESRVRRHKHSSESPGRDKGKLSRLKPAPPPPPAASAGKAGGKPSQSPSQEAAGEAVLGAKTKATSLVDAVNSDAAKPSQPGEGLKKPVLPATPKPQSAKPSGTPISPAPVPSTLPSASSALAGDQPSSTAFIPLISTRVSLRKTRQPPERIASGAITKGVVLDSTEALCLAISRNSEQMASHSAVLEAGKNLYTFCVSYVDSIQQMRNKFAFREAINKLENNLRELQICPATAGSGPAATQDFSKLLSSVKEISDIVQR
Target sequence (Q13671 whole entry, looked up): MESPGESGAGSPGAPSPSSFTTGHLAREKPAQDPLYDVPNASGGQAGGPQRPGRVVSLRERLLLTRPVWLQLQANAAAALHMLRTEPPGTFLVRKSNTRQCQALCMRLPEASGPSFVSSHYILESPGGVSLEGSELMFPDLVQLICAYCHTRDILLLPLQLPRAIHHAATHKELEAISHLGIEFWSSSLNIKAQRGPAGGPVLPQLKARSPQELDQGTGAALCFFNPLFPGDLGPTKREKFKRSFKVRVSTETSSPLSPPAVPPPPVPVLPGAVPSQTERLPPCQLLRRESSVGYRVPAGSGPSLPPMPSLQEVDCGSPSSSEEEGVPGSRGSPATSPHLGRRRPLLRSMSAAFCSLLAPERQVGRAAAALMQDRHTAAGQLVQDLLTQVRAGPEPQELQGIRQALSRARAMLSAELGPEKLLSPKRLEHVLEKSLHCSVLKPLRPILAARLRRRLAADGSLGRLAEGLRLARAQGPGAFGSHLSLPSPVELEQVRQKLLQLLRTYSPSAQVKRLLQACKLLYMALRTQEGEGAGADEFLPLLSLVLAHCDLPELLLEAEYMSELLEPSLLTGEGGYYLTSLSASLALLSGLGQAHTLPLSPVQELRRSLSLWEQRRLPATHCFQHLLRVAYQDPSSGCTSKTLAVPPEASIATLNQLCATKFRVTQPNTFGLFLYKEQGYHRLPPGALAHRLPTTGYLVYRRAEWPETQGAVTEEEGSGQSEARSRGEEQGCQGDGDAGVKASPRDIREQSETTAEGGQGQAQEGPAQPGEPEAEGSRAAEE
MBD2 DNA inh = MBD2-methylated oligo binding inhibition; TR-FRET, MBD2 binding to methylated oligonucleotide; inhibition, % at 4.4 µM; actives 0.31% (n = 370,000); AID 686964; in the data active = inhibition above about 13%
ABHD5-PLIN5 inh = blocks binding of human ABHD5 to perilipin-5. inhibition, % at 4 µM. Q00G26+Q8WTS1. actives 0.78% (n = 360,000). Split G. princeps luciferase complementation, luminescence, 4 h;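 active = inhibition above the mean inhibition across every tested compound plus 3 SD, cut at about 22% in these data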
UHRF1 binding = human UHRF1 methylated DNA binding inhibitors | Q96T88 | UHRF1 binding to methylated oligo, TR-FRET | inhibition, % at 4.4 µM | actives 0.75% (n = 370,000) | AID 687016; in the data active = inhibition above about 21%;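 note: UHRF1 SRA domain binding a hemimethylated CpG hairpin DNA probe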
Beta2AR agonist = agonists of human beta-2 adrenergic receptor inducing internalization. AID 504454. response, % (test concentration not listed). actives 0.43% (n = 340,000). Am2.2-beta2AR cells, FAP receptor internalization, flow cytometry. P07550;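 active = response above a set limit, near 3 SD of response in nonfluorescent compounds, cut at about 42% in these data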
Arrestin-AP2 inh = inhibitors of human beta-arrestin and AP2 interaction. FITC-arrestin peptide / GST-AP2 beads, flow cytometry; AP2 beta2 appendage carries R879A mutation. inhibition, % at 10 µM. actives 0.31% (n = 340,000);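 active = inhibition above a set limit, near 3 SD of compounds lacking own fluorescence, cut at about 54% in these data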
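System: GST-AP2 R879A glutathione beads. Medium: PBS with 0.05% Tween 20 and 0.1% BSA. Also added: FITC-arrestin peptide, 50 nM. Incubation: 12 min plus 1 h, RT. Measured by: high-throughput flow cytometry of beads, ex 488, em 535 nm. Evaluation: percent drop in bead-associated FITC signal.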
A number is an active result.

COC(=O)[C@]12C[C@H](CC(=O)NCc3cccs3)C(=O)N(Cc3ccc(Cl)cc3Cl)C1=C[C@H](COCc1ccccc1)O[C@@H]2C was read as MBD2 DNA inh inactive and UHRF1 binding inactive.
COc1ccc(C(=O)/C=C/c2ccc(OC)cc2OC)c(O)c1 was read as Rin1-Abl PPI inh inactive, MBD2 DNA inh inactive, ABHD5-PLIN5 inh inactive, UHRF1 binding inactive, Beta2AR agonist inactive and Arrestin-AP2 inh inactive.
`Cc1cc(NC(=O)CCCC(=O)NCc2cccs2)no1` gave Rin1-Abl PPI inh inactive, MBD2 DNA inh inactive, ABHD5-PLIN5 inh inactive, UHRF1 binding 25, Beta2AR agonist inactive and Arrestin-AP2 inh inactive.
Cc1ccc(NC(=O)/C(=C\c2cccnc2)NC(=O)c2ccccc2)cc1 was read as Rin1-Abl PPI inh inactive, MBD2 DNA inh inactive, ABHD5-PLIN5 inh inactive, UHRF1 binding 21, Beta2AR agonist inactive and Arrestin-AP2 inh inactive.
For CN(C(=O)CC1C(=O)NCCN1C/C=C/c1ccccc1)C1CCOCC1 (centres undefined) the results were Rin1-Abl PPI inh inactive, MBD2 DNA inh inactive, ABHD5-PLIN5 inh inactive, UHRF1 binding inactive, Beta2AR agonist inactive and Arrestin-AP2 inh inactive.
`COC(=O)C1CN(Cc2ccc(Cl)cc2)CCS(=O)(=O)N1Cc1cn(Cc2ccc(C)cc2)nn1` (centres undefined) gave MBD2 DNA inh inactive and UHRF1 binding inactive.
`Cc1ccccc1N(C(=O)c1snc(C(N)=O)c1N)C(C(=O)NC1CCCCC1)c1ccc(O)cc1` (centres undefined) gave Rin1-Abl PPI inh inactive, MBD2 DNA inh inactive, ABHD5-PLIN5 inh inactive, UHRF1 binding 49.5, Beta2AR agonist inactive and Arrestin-AP2 inh inactive.
For CC(C)(C)S(=O)N1Cc2cc(C(=O)NCc3ccc4c(c3)OCO4)nc(-c3cccc(-c4cc5ccccc5o4)c3)c2[C@@H]1CCO (some centres undefined) the results were Rin1-Abl PPI inh inactive, MBD2 DNA inh inactive, ABHD5-PLIN5 inh 24 and UHRF1 binding inactive.
For COc1cc(F)ccc1Oc1cccc2c1S(=O)(=O)N([C@H](C)c1ccccc1)C[C@@H](COCc1ccccc1)O2 the results were MBD2 DNA inh inactive and UHRF1 binding inactive.
`O=C(/C=C/c1ccccc1)c1c[nH]c2ccccc12` gave Rin1-Abl PPI inh inactive, MBD2 DNA inh inactive, ABHD5-PLIN5 inh inactive, UHRF1 binding inactive, Beta2AR agonist inactive and Arrestin-AP2 inh inactive.
For O=C(CSc1ccccn1)Nc1ccc(N2CCOCC2)cc1 the results were Rin1-Abl PPI inh inactive, MBD2 DNA inh inactive, ABHD5-PLIN5 inh inactive, UHRF1 binding 93, Beta2AR agonist inactive and Arrestin-AP2 inh inactive.
`COc1ccc(-c2ocnc2C(=O)Nc2ccc(N3CCOCC3)cc2N2CCOCC2)cc1OC` gave Rin1-Abl PPI inh inactive, MBD2 DNA inh inactive, ABHD5-PLIN5 inh inactive, UHRF1 binding inactive, Beta2AR agonist inactive and Arrestin-AP2 inh inactive.
Screening COc1cc2c(c(OC)c1)[C@H](/C=C/c1ccccc1)[C@@H]([C@H](O)CO)OC2 returned MBD2 DNA inh inactive and UHRF1 binding inactive.
Screening CN(C)C(=O)[C@H]1C[C@H]1[C@@H](O)[C@H](CO)NC(=O)[C@H](Cc1ccccc1)NC(=O)OC(C)(C)C returned Rin1-Abl PPI inh inactive, MBD2 DNA inh inactive, ABHD5-PLIN5 inh inactive, UHRF1 binding 28, Beta2AR agonist inactive and Arrestin-AP2 inh inactive.
Screening Cc1ccc(/C=C2\C(=O)NC(=O)N2C)o1 returned Rin1-Abl PPI inh inactive, MBD2 DNA inh inactive, ABHD5-PLIN5 inh inactive, UHRF1 binding inactive, Beta2AR agonist inactive and Arrestin-AP2 inh inactive.
Screening O=C1C=CC2(O[C@H](c3ccccc3)[C@@H](c3ccccc3)O2)[C@H](Sc2ccccc2O)C1 returned Rin1-Abl PPI inh inactive, MBD2 DNA inh inactive, ABHD5-PLIN5 inh 94.3, UHRF1 binding inactive, Beta2AR agonist 42.4 and Arrestin-AP2 inh inactive.
Screening Cc1onc(-c2c(F)cccc2Cl)c1C(=O)c1ccc(F)cc1 returned Rin1-Abl PPI inh inactive, MBD2 DNA inh inactive, ABHD5-PLIN5 inh inactive, UHRF1 binding 73, Beta2AR agonist inactive and Arrestin-AP2 inh inactive.
`O=C1C[C@@H](C(=O)Nc2ccc(Cl)cc2)[C@@H](c2ccccc2)O1` gave MBD2 DNA inh inactive and UHRF1 binding inactive.
O=C(c1ccc(=O)oc1)N1CCOCC1 was read as Rin1-Abl PPI inh inactive, MBD2 DNA inh inactive, ABHD5-PLIN5 inh inactive, UHRF1 binding 43, Beta2AR agonist inactive and Arrestin-AP2 inh inactive.
CC(C)C[C@@H](COCc1ccc([N+](=O)[O-])cc1)N1CCN(C(=O)c2ccc(C(F)(F)F)cc2)CCC1=O was read as MBD2 DNA inh inactive, ABHD5-PLIN5 inh inactive and UHRF1 binding 22.
